Measurements as given in ChEMBL document CHEMBL5058577, “EUbOPEN Chemogenomics Library 2 (Multiplex)” (2022).

System: HEK-293T
Assay: Multiplex assay against HEK293T
Assay type: toxicity, cell-based
Details: human
Summary of the method: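 Cells stained live at seeding with Hoechst33342, BioTracker Green Microtubule Cytoskeleton Dye, MitoTracker Red and Annexin V Alexa Fluor 680 were imaged on a CQ1 microscope at 37°C and 5% CO2 after compound addition. Their classification by CellPathfinder machine-learning gating ran from Hoechst high-intensity objects versus normal cells, to healthy, pyknosed or fragmented nuclei among normal cells, to mitotic or apoptotic among pyknosed cells. Tubulin, mitochondrial-mass and membrane-permeability phenotypes are per cents of healthy-nucleus cells.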

[1] = 12 h, 1 µM, compound concentration 1 uM, replicate 1
[2] = 12 h, 1 µM, compound concentration 1 uM, replicate 2
[3] = 12 h, 10 µM, compound concentration 10 uM, replicate 1
[4] = 12 h, 10 µM, compound concentration 10 uM, replicate 2
[5] = 24 h, 1 µM, compound concentration 1 uM, replicate 1
[6] = 24 h, 1 µM, compound concentration 1 uM, replicate 2
[7] = 24 h, 10 µM, compound concentration 10 uM, replicate 1
[8] = 24 h, 10 µM, compound concentration 10 uM, replicate 2
[9] = 48 h, 1 µM, compound concentration 1 uM, replicate 1
[10] = 48 h, 1 µM, compound concentration 1 uM, replicate 2
[11] = 48 h, 10 µM, compound concentration 10 uM, replicate 1
[12] = 48 h, 10 µM, compound concentration 10 uM, replicate 2

## Cc1sc2c(c1C)C(c1ccc(Cl)cc1)=N[C@H](CC(=O)OC(C)(C)C)c1nnc(C)n1-2
[1]
  Population Apoptotic (%): 40%
  Population Fragmented Nuclei (%): 8%
  Population Healthy Nuclei (%): 80%
  Population Hoechst High Intensity Objects (%): 8%
  Population Membrane Permeable-Phenotype (%): 0%
  Population Mitochondria Different-Phenotype (%): 49%
  Population Mitotic Cells (%): 60%
  Population Normal (%): 91%
  Population Pyknosed Nuclei (%): 10%
  Population Tubulin-Different-Phenotype (%): 32%
  Total Cell Count: 478
[2]
  Population Apoptotic (%): 44%
  Population Fragmented Nuclei (%): 6%
  Population Healthy Nuclei (%): 76%
  Population Hoechst High Intensity Objects (%): 9%
  Population Mitochondria Different-Phenotype (%): 65%
  Population Mitotic Cells (%): 55%
  Population Normal (%): 90%
  Population Pyknosed Nuclei (%): 17%
  Population Tubulin-Different-Phenotype (%): 26%
  Total Cell Count: 333
[3]
  Population Apoptotic (%): 41%
  Population Fragmented Nuclei (%): 7%
  Population Healthy Nuclei (%): 76%
  Population Hoechst High Intensity Objects (%): 7%
  Population Membrane Permeable-Phenotype (%): 0%
  Population Mitochondria Different-Phenotype (%): 74%
  Population Mitotic Cells (%): 58%
  Population Normal (%): 92%
  Population Pyknosed Nuclei (%): 15%
  Population Tubulin-Different-Phenotype (%): 67%
  Total Cell Count: 395
[4]
  Population Apoptotic (%): 66%
  Population Fragmented Nuclei (%): 5%
  Population Healthy Nuclei (%): 72%
  Population Hoechst High Intensity Objects (%): 10%
  Population Mitochondria Different-Phenotype (%): 90%
  Population Mitotic Cells (%): 33%
  Population Normal (%): 89%
  Population Pyknosed Nuclei (%): 21%
  Population Tubulin-Different-Phenotype (%): 70%
  Total Cell Count: 303
[5]
  Population Apoptotic (%): 32%
  Population Fragmented Nuclei (%): 10%
  Population Healthy Nuclei (%): 76%
  Population Hoechst High Intensity Objects (%): 5%
  Population Membrane Permeable-Phenotype (%): 0%
  Population Mitochondria Different-Phenotype (%): 29%
  Population Mitotic Cells (%): 68%
  Population Normal (%): 94%
  Population Pyknosed Nuclei (%): 13%
  Population Tubulin-Different-Phenotype (%): 19%
  Total Cell Count: 609
[6]
  Population Healthy Nuclei (%): 82%
  Population Hoechst High Intensity Objects (%): 6%
  Population Mitochondria Different-Phenotype (%): 43%
  Population Mitotic Cells (%): 67%
  Population Normal (%): 93%
  Population Pyknosed Nuclei (%): 6%
  Population Tubulin-Different-Phenotype (%): 11%
  Total Cell Count: 479
[7]
  Population Apoptotic (%): 41%
  Population Fragmented Nuclei (%): 8%
  Population Healthy Nuclei (%): 68%
  Population Hoechst High Intensity Objects (%): 4%
  Population Membrane Permeable-Phenotype (%): 0%
  Population Mitochondria Different-Phenotype (%): 64%
  Population Mitotic Cells (%): 58%
  Population Normal (%): 95%
  Population Pyknosed Nuclei (%): 23%
  Population Tubulin-Different-Phenotype (%): 46%
  Total Cell Count: 468
[8]
  Population Apoptotic (%): 49%
  Population Fragmented Nuclei (%): 3%
  Population Healthy Nuclei (%): 76%
  Population Hoechst High Intensity Objects (%): 6%
  Population Membrane Permeable-Phenotype (%): 1%
  Population Mitochondria Different-Phenotype (%): 76%
  Population Mitotic Cells (%): 50%
  Population Normal (%): 93%
  Population Pyknosed Nuclei (%): 19%
  Population Tubulin-Different-Phenotype (%): 47%
  Total Cell Count: 378
[9]
  Population Apoptotic (%): 18%
  Population Fragmented Nuclei (%): 11%
  Population Healthy Nuclei (%): 80%
  Population Hoechst High Intensity Objects (%): 3%
  Population Membrane Permeable-Phenotype (%): 1%
  Population Mitochondria Different-Phenotype (%): 16%
  Population Mitotic Cells (%): 81%
  Population Normal (%): 96%
  Population Pyknosed Nuclei (%): 7%
  Population Tubulin-Different-Phenotype (%): 10%
  Total Cell Count: 1012
[10]
  Population Apoptotic (%): 30%
  Population Fragmented Nuclei (%): 14%
  Population Healthy Nuclei (%): 79%
  Population Hoechst High Intensity Objects (%): 4%
  Population Membrane Permeable-Phenotype (%): 0%
  Population Mitochondria Different-Phenotype (%): 21%
  Population Mitotic Cells (%): 69%
  Population Normal (%): 95%
  Population Pyknosed Nuclei (%): 5%
  Population Tubulin-Different-Phenotype (%): 12%
  Total Cell Count: 685
[11]
  Population Apoptotic (%): 31%
  Population Fragmented Nuclei (%): 9%
  Population Healthy Nuclei (%): 73%
  Population Hoechst High Intensity Objects (%): 3%
  Population Membrane Permeable-Phenotype (%): 0%
  Population Mitochondria Different-Phenotype (%): 47%
  Population Mitotic Cells (%): 68%
  Population Normal (%): 96%
  Population Pyknosed Nuclei (%): 16%
  Population Tubulin-Different-Phenotype (%): 19%
  Total Cell Count: 641
[12]
  Population Apoptotic (%): 55%
  Population Fragmented Nuclei (%): 8%
  Population Healthy Nuclei (%): 76%
  Population Hoechst High Intensity Objects (%): 5%
  Population Mitochondria Different-Phenotype (%): 66%
  Population Mitotic Cells (%): 44%
  Population Normal (%): 94%
  Population Pyknosed Nuclei (%): 15%
  Population Tubulin-Different-Phenotype (%): 28%
  Total Cell Count: 525
